Here are results for 6 substances from paper PMC10634246 (ACS Omega, 2023).

Assay [1] concerns eNOS. Kind of assay: Western blot, eNOS expression in HUVEC. The assay is classed as cell-based, human. Conditions: peptide 100 μM, 4 h, then Ang II 5 μM, 24 h. In a few lines: (§1)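 HUVECs at 5 × 10^6 cells/well, pretreated with 100 μM test peptide 4 h, then Ang II 5 μM 24 h. Lysed in ice-cold buffer 30 min, spun 12,000 × g 10 min, protein by BCA. Denatured 95 °C 10 min, 20–40 μg on 10% SDS-PAGE, PVDF transfer. Blocked in 5% BSA 1 h RT, primary antibody 4 °C overnight, secondary 1 h RT. Triplicate, mean ± SD.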
On the technique in general: In western blotting, separated proteins are transferred to a membrane and probed.

Assay [2] concerns HUVEC. Put plainly: MDA content in HUVEC. Conditions: 24 h, n = 3. The assay is classed as cell-based, human.
Assay [3] concerns ET-1. Kind of assay: Western blot, ET-1 expression in HUVEC. The assay is classed as cell-based, human. The note with it: peptide 100 μM, 4 h, then Ang II 5 μM, 24 h. The gist of the method: as §1
Assay [4] deals with GSH-Px. Kind of assay: GSH-Px activity in HUVEC. The assay is classed as cell-based, human. Conditions: peptide 100 μM, 4 h, then Ang II 5 μM, 24 h; assay kit; n = 3.
Assay [5] has as its system HUVEC. Put plainly: NO level in HUVEC. The assay is classed as cell-based, human. The note with it: peptide 100 μM, 4 h, then Ang II 5 μM, 24 h; for NO level: assay kit, n = 3.
For assay [6], the system named is CAT. Kind of assay: CAT activity in HUVEC. The assay is classed as cell-based, human. Conditions: peptide 100 μM, 4 h, then Ang II 5 μM, 24 h; assay kit; n = 3.
The test system of assay [7] is HUVEC. Kind of assay: HUVEC morphology and cell number, inverted microscope. The assay is classed as cell-based, human. Conditions: peptide 100 μM, 4 h, then Ang II 5 μM, 24 h; 200×. In a few lines: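 HUVECs were suspended in fresh medium at a final 4 × 10^5 cells/well in 6-well plates and given 100 μM test peptide for 4 h. Medium was discarded, then 5 μM Ang II was added for 24 h. Cells were observed and photographed under an inverted microscope.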

Assay [8] deals with Nrf2. Kind of assay: Western blot, Nrf2 expression in HUVEC. The assay is classed as cell-based, human. Conditions: peptide 100 μM, 4 h, then Ang II 5 μM, 24 h; for expression of Nrf2 protein: gray scale analysis of bands. In a few lines:
as §1

For assay [9], the system named is p-eNOS. Put plainly: Western blot, p-eNOS in HUVEC. The assay is classed as cell-based, human. The note with it: peptide 100 μM, 4 h, then Ang II 5 μM, 24 h. In a few lines:
as §1

Assay [10] relates to SOD. Put plainly: SOD activity in HUVEC. The assay is classed as cell-based, human. The note with it: peptide 100 μM, 4 h, then Ang II 5 μM, 24 h; assay kit; n = 3.
Assay [11] concerns HO-1. Put plainly: Western blot, HO-1 expression in HUVEC. The assay is classed as cell-based, human. Conditions: peptide 100 μM, 4 h, then Ang II 5 μM, 24 h; gray scale analysis of bands. In a few lines:
as §1

Assay [12] relates to HepG2. Conditions: cited from earlier work.
Assay [13] has as its system NQO1. Kind of assay: Western blot, NQO1 expression in HUVEC. The assay is classed as cell-based, human. The note with it: peptide 100 μM, 4 h, then Ang II 5 μM, 24 h; gray scale analysis of bands. The gist of the method:
as §1

Assay [14] relates to eNOS and ET-1. Conditions: cited from earlier work.
In assay [15] the test system is HUVECs. Conditions: Ang II-stimulated HUVECs; cited from earlier work.

On to “Angiotensin II [Ang II, reference compound]”, for which, in assay [1], the eNOS expression result is reported as “obvious inhibition”. The “increase of MDA content compared to the Con group” value in assay [2] (Ang II 5 μM, compared to Con group) is reported as 200%. Moreover, in [3], the ET-1 expression result is “increased”. Further, the GSH-Px activity result in assay [4] is reported as “significantly reduced”. Besides, the NO level entry in [5] is reported as “obvious inhibition”. In addition, in [6], the CAT activity result was “significantly reduced”. In assay [7], the HUVEC morphology result is given as “polygonal or round with the blurred cell boundaries” and the number of cells entry is “significantly reduced compared with the Con group”. For the same substance, the “expression of Nrf2 protein” value in [8] was “significantly inhibited”. For the same substance, in [9], the “eNOS phosphorylation (p-eNOS)” value is reported as “obvious inhibition”. In addition, the SOD activity entry in assay [10] is given as “significantly reduced”.
Consider KLHDEEVA [KA-8], for which the HO-1 expression result in assay [11] is “increased”. Besides, the eNOS expression entry in [1] is “increased”. Besides, in [3], the ET-1 expression result is reported as “markedly blocked the Ang II-induced changes”. The GSH-Px activity result in assay [4] is on record as “significantly reversed the decline”. The NO level result in [5] was “increased”. Also, the “protection against hyperglycemia-induced HepG2 damage” value in [12] is on record as “revealed the protective effects”. For the same substance, the CAT activity result in assay [6] is reported as “significantly reversed the decline”. Besides, in assay [7], the HUVEC morphology entry was “did not improve the number and morphology of cells as significantly as PG-8”; the number of cells result is “did not improve the number and morphology of cells as significantly as PG-8”. Further, the “expression of Nrf2 protein” value in assay [8] is “reversed the inhibitory effect of Ang II”. The “eNOS phosphorylation (p-eNOS)” value in assay [9] is listed as “increased”. Also, the NQO1 expression result in assay [13] was “increased”. Besides, in assay [10], the SOD activity result is “significantly reversed the decline”.
Take LSGYGP: the “effect on eNOS and ET-1 levels” value in assay [14] is on record as “improvement effects”. In addition, the “protection against oxidative stress and endothelial injury” value in [15] is given as “revealed protective effects”.
Regarding IVTNWDDMEK, in [14], the “effect on eNOS and ET-1 levels” value is given as “improvement effects”.
In the case of PSRILYG [PG-7], in [11], the HO-1 expression result is given as “higher than that in the KA-8 group”. Also, the eNOS expression result in assay [1] was “increased”. The “eNOS level higher than in the Ang II group” value in assay [1] (compared to Ang II group) is given as “more than 100%”. Moreover, in assay [2] (peptide 100 μM, 4 h, then Ang II 5 μM, assay kit), the “level of intracellular MDA” value was “decreased to that of the Con group”. In addition, the ET-1 expression entry in [3] is on record as “markedly blocked the Ang II-induced changes”. The GSH-Px activity entry in assay [4] is “significantly rebounded to the levels in the Con group”. Besides, in assay [5], the NO level result is recorded as “increased”. For the same substance, the “NO level higher than in the Ang II group” value in assay [5] (compared to Ang II group) was “more than 100%”. Also, the “protection against hyperglycemia-induced HepG2 damage” value in assay [12] was “revealed the protective effects”. Also, the CAT activity result in assay [6] was “significantly rebounded to the levels in the Con group”. In addition, the number of cells entry in assay [7] is on record as “significantly reversed”. Moreover, the “Nrf2 content higher than in the Con group” value in assay [8] (compared to Con group) is given as “about 50%”. The “expression of Nrf2 protein” value in [8] was “reversed the inhibitory effect of Ang II”. Further, the “eNOS phosphorylation (p-eNOS)” value in assay [9] was “increased”. The “p-eNOS level higher than in the Ang II group” value in assay [9] (compared to Ang II group) is reported as “more than 100%”. Besides, the NQO1 expression entry in [13] is recorded as “increased”. Further, the SOD activity entry in [10] is reported as “significantly rebounded to the levels in the Con group”.
As for IPIPATKT, the “effect on eNOS and ET-1 levels” value in assay [14] was “improvement effects”.
